Screening data deposited in PubChem by several laboratories.
Sampled rows, rich in hits. Any-hit rate of the full collection: about 3.2%.
DSG3 Ab inh – blocks pemphigus antibody binding to human desmoglein-3 | 310,000 compounds, 0.48% hits | binding (percent of control), % at 10 µM | DSG3-coupled beads, scFv-anti-DSG3-GFP binding, flow cytometry; hits give low values | P32926;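 active means binding more than 3 SD below its plate's average and above zero; inconclusive means below that plate limit but binding exactly zero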;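 further: hits lower antibody fragment binding to DSG3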
Apaf1 inhib – blocks human Apaf-1 apoptosome activity; reconstituted apoptosome caspase-3 activity, DEVD-Rh110 fluorescence; inhibition, % at 20 µM; AID 489030; 330,000 compounds, 0.71% hits; O14727; active means inhibition of at least 40% at 20 µM;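 further: plate controls were DMSO wells for no effect and DEVD-CHO caspase inhibitor wells for full effect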
Target sequence (O14727 whole entry, looked up): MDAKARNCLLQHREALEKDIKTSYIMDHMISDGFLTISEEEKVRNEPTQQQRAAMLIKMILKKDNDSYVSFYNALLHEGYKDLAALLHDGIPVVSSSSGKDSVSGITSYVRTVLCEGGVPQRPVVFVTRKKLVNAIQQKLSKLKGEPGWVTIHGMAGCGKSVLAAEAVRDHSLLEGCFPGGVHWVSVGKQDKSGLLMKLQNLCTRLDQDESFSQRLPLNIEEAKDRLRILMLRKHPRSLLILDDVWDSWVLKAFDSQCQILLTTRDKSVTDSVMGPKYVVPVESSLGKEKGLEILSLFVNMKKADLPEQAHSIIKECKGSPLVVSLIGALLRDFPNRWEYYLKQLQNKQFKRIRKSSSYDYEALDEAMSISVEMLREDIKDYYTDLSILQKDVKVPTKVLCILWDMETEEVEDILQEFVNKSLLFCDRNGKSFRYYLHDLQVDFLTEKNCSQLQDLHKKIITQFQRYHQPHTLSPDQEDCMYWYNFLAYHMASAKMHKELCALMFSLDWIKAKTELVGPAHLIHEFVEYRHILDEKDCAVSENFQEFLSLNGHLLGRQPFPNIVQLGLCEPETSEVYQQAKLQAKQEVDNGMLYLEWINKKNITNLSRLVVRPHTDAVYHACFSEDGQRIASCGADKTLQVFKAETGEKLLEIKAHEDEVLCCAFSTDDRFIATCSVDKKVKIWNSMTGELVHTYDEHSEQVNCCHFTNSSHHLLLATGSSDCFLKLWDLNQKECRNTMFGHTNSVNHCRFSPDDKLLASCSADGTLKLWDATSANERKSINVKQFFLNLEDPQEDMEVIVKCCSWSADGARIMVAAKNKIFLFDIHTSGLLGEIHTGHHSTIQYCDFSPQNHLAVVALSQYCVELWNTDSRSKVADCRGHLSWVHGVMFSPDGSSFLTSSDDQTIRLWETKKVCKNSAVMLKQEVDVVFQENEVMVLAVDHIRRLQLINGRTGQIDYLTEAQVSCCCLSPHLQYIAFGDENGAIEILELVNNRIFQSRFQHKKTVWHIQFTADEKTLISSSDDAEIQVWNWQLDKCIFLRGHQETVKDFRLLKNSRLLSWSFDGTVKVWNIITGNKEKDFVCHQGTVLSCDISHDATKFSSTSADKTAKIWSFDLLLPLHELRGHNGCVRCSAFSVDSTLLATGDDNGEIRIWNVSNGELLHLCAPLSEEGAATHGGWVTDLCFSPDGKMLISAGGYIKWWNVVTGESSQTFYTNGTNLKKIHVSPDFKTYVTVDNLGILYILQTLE
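Material: reconstituted apoptosome with Apaf-1, cytochrome c, caspase-9, procaspase-3, dATP; medium: pH 7.5 Hepes buffer with CHAPS, BSA, DTT; also added: cytochrome c and DEVD-Rh110 substrate; timing: 30 min plus 50 min, RT; signal: Rh110 fluorescence intensity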
MEKK3 PB1 HTS – raises or lowers MEK5 binding to the human MEKK3 PB1 domain; 290,000 compounds, 1.4% hits; binding response (% of control), % at 10 µM; bead-based flow cytometry, Alexa488-MEK5 binding to MEKK3; actives lie on both sides; 0 = blocked by unlabeled MEK5, 100 = vehicle; Q99759;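 active means binding response more than 3 SD above or below the average of its plate-row segment, actives on both sides; inconclusive means wells at one plate position flagged as instrument error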;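 further: Alexa488 bead fluorescence after subtracting the streptavidin-only scavenger bead signal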
MEKK2mut PB1 HTS – signal of MEK5 binding to mutant human MEKK2 PB1 domain | bead flow cytometry, Alexa488-MEK5 binding to MEKK2 mutant | percent response, % at 10 µM | 290,000 compounds, 0.35% hits | AID 1530; in the data active means percent response above about 24%, passing the limit was not always enough
UBC13 polyUb – blocks human UBC13 polyubiquitin chain formation; 330,000 compounds, 0.47% hits; inhibition, % at 20 µM; P61088; TR-FRET; AID 485273; in the data active means inhibition above about 45%, passing the limit was not always enough; inconclusive means no clear call, values can overlap the other calls
MEKK2 WT-MEK5 – raises or lowers MEK5 binding to wildtype human MEKK2 PB1 domain; bead flow cytometry, Alexa488-MEK5 binding to MEKK2 WT; actives lie on both sides; binding response (% of control), % at 10 µM; 290,000 compounds, 1.1% hits; AID 1531; in the data active means binding response below about 67% or above about 130%; inconclusive means no clear call, values can overlap the other calls; inactive means in between
MEKK2wt confirm – raises or lowers MEK5 binding to wildtype human MEKK2, retest; AID 1892; binding response (% of control), % at 10 µM; shares compounds with MEKK3 PB1 HTS; 5,900 compounds, 2.4% hits; bead flow cytometry, Alexa488-MEK5 binding to MEKK2 WT; actives lie on both sides; in the data active means binding response below about 16% or above about 210%; inactive means in between
MEKK2mut confirm – signal of MEK5 binding to mutant human MEKK2, retest; shares compounds with MEKK3 PB1 HTS; bead flow cytometry, Alexa488-MEK5 binding to MEKK2 mutant; percent response, % at 10 µM; 5,900 compounds, 2% hits; AID 1893; in the data active means percent response mostly above about 71%, no sharp cut-off; inactive means mostly below about 38%;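 further: higher means compound restores mutant binding toward wildtype level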
MEKK3-MEK5 inh – confirmation of inhibitors of MEK5 binding to human MEKK3. shares compounds with MEKK3 PB1 HTS. bead flow cytometry, Alexa488-MEK5 binding to MEKK3; hits give low values. binding response (% of control), % at 10 µM. 5,900 compounds, 1.8% hits. AID 1894;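 active means binding response below 72% of control, or above a set upper limit, though filed actives all read lower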;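 further: 100% = DMSO only wells and 0% = binding blocked by excess unlabeled MEK5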
Casp3 UBC13 ctr – caspase-3 inhibition (UBC13 counter-screen); Recombinant caspase-3, Caspase-Glo 3/7 luminescence, 60 min; AID 488856; 1,400 compounds, 4% hits; inhibition, % at 20 µM; shares compounds with UBC13 polyUb;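 active means mean inhibition across replicates above about 26%, limit read from the data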;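 further: plate controls were DMSO with caspase-3 for no effect and DMSO wells lacking enzyme for full effect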
UBC13 confirm – confirmation of human UBC13 polyubiquitin inhibitors; shares compounds with UBC13 polyUb; AID 488859; inhibition, % at 10 µM; UBC13 polyubiquitination, TR-FRET, biochemical; 1,400 compounds, 68% hits; in the data active means inhibition above about 45%; inconclusive means no clear call, values can overlap the other calls
* hit, by the source's call; i = inactive; ? = inconclusive; . = no result shown; [ ] = remark or other dose.

SMILES | DSG3 Ab inh | Apaf1 inhib | MEKK3 PB1 HTS | MEKK2mut PB1 HTS | UBC13 polyUb | MEKK2 WT-MEK5 | MEKK2wt confirm | MEKK2mut confirm | MEKK3-MEK5 inh | Casp3 UBC13 ctr | UBC13 confirm
Cc1[nH]nc(N2CCCCC2)c1[N+](=O)[O-] | . | -6 | 99 | -3 | 4 | 91 | . | . | . | . | .
Cc1ccc(N=Nc2ccc(O)c3ncccc23)cc1C | 94 | -4 | 99 | -11 | -120 | 86 | . | . | . | . | .
COc1cc(O)c(C(CC(=O)N2CCN(c3ccccc3)CC2)c2ccc(N(C)C)cc2)c(OC)c1 (stereo unspecified) | 106 | 21 | 85 | 4 | 13 | 134 | . | . | . | . | .
NC(=O)C1CCN(C(=O)c2ccc(Cl)c(NC(=O)c3cccs3)c2)CC1 | 92 | . | . | . | . | . | . | . | . | . | .
CC(=O)N1CCN(c2cc(-c3ccccc3)nc3cc(-c4cccc(Cl)c4)nn23)CC1 | 106 | . | . | . | . | . | . | . | . | . | .
CCCCCN=C(N)N/N=C/c1c[nH]c2ccc(OC)cc12 | 110 | 78* | 117 | 40* | 107* | 263* | 181 | 46 | 110 | -5 | 111*
COc1cccc2c1NC(C(=O)O)C1CC=CC21 (stereo unspecified) | 13* | 20 | 79 | -40 | 45* | 29*[inhibitor] | 86 | -9 | 84 | 3 | 47*
O=C(C[n+]1cc(-c2ccc(Cl)c(Cl)c2)n2c1CCC2)N1c2ccccc2Sc2ccccc21 | 106 | 26 | 97 | 55* | 45* | 221* | 146 | 18 | 86 | -4 | 39
Cc1ccc2nc(/N=C(\N)NC(=O)NC3CCCCC3)nc(C)c2c1 | 103 | 15 | 103 | 25 | 49* | 141* | 135 | 27 | 108 | 1 | 68*
CCOC(=O)Nc1c(C(=O)OC)[nH]c2cc(OC)ccc12 | 95 | 0 | 107 | 11 | 1 | 102 | . | . | . | . | .
CCC(C)c1ccc(OCC(=O)NNC(=O)C2CCCCC2)cc1 (stereo unspecified) | 106 | -7 | 98 | 0 | -9 | 100 | . | . | . | . | .
CCCc1nn(C)c(C(=O)Nc2ccc(CC)cc2)c1Cl | 102 | 17 | 106 | 2 | -2 | 106 | . | . | . | . | .
COc1ccc(Nc2nc(N3CCCC3)c3ccccc3n2)cc1 | 84 | 39 | 107 | 45* | 51* | 185* | 159 | 44 | 109 | -2 | 49*
COc1cccc2sc3ccc(C#CC4(N)CCCCC4)cc3c(=O)c12 | 106 | 33 | 103 | 14 | ? | 136* | 145 | 22 | 108 | . | .
C/C=C\C(=O)Nc1cccc(C2=NOC3(C2)C[C@@H](C(N)=O)N(C(=O)C2(C)CC2)C3)c1 (stereo partly specified) | 112 | 7 | 92 | -4 | 0 | 95 | . | . | . | . | .
Cn1cnc2nc[nH]c2c1=O | 100 | . | . | . | . | . | . | . | . | . | .
CCCCN1CCc2c1nc1ccc(Br)cc1c2N | 93 | -14 | 106 | 17 | 55* | 147* | 148 | 27 | 110 | 1 | ?
CC[C@H](C)[C@@H](CN[C@H](C)CNC)NCCC(c1ccccc1)c1ccccc1 | 101 | 9 | 106 | 5 | 55* | 138* | 135 | 30 | 104 | -4 | 37
Cc1ccccc1-c1cccc([C@@H]2C[C@H]3[C@H](CON3C)CN2Cc2ccccc2)c1 | 106 | . | . | . | . | . | . | . | . | . | .
COc1ccc(N=C2S/C(=C\c3ccc(C)s3)C(=O)N2CC(C)C)cc1 | 98 | 17 | 107 | 11 | -2 | 106 | . | . | . | . | .
Cc1ccc(S(=O)(=O)N2CCCC2CNC(=O)C(=O)NCc2ccc3c(c2)OCO3)cc1 (stereo unspecified) | 105 | . | . | . | . | . | . | . | . | . | .
Cc1cc(C(=O)N/N=C/c2ccc([N+](=O)[O-])cc2)c2ccccc2n1 | . | -8 | 106 | 18 | -10 | 104 | . | . | . | . | .
O=c1cc(-c2ccccc2)oc2cc(O)c(O)c(O)c12 | 97 | 8 | . | . | 0 | . | . | . | . | . | .
COc1ccccc1C(=O)Nc1c(C(=O)N2CCN(C)CC2)oc2ccccc12 | 107 | -2 | 99 | 8 | -5 | 105 | . | . | . | . | .
Fc1ccc(CNC(=S)Nc2cccc(C(F)(F)F)c2)cc1 | . | -1 | 100 | 1 | 0 | 106 | . | . | . | . | .
SMILES | DSG3 Ab inh | Apaf1 inhib | MEKK3 PB1 HTS | MEKK2mut PB1 HTS | UBC13 polyUb | MEKK2 WT-MEK5 | MEKK2wt confirm | MEKK2mut confirm | MEKK3-MEK5 inh | Casp3 UBC13 ctr | UBC13 confirm
C/C=C1\COC(C(=O)NCCN2CCCC2)(C(F)(F)F)C=C1C=C1CCCCC1 (stereo unspecified) | 112 | 24 | 103 | 17 | 55* | 141* | 134 | 14 | 110 | -1 | 52*
Cc1ccc(S(=O)(=O)Nc2ccc3cc([N+](=O)[O-])ccc3c2[N+](=O)[O-])cc1 | 92 | . | . | . | . | . | . | . | . | . | .
CCN(Cc1ccccc1)S(=O)(=O)c1ccc(C(=O)N(CCCN(C)C)c2nc3cc4c(cc3s2)OCO4)cc1 | 127 | 23 | 107 | 39* | 64* | 202* | 203 | 56 | 106 | -3 | 104*
COc1cccc(Nc2nc3ccccc3n3nnnc23)c1 | 104 | 20 | 2.0*[inhibitor] | -14 | 4 | 3.0*[inhibitor] | 104 | -1 | 100 | . | .
COc1ccc2nc(C)cc(N/N=C/c3cccc(OC)c3O)c2c1 | 123 | 33 | 116 | 72* | 58* | 260* | 236* | 79* | 106 | 2 | 111*
Cc1cccc(OCC(=O)Nc2ccc3c(c2)nc(CN2CCCCC2)n3C)c1 | 105 | 2 | 118 | 24 | 0 | 119 | . | . | . | . | .
